Screening data as filed in PubChem.
An excerpt weighted towards active compounds, which were near 9.6% of everything screened.
Lmaj promast: Leishmania major promastigote growth inhibition, primary screen | inhibition, % at 10 µM | Leishmania major promastigotes, resazurin fluorescence viability | AID 1063, 2008 | 200,000 compounds, 9% hits; in the data active means inhibition above about 50%;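 further: promastigotes grown with compound for 44 hours at 28 °C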
PMI act: activators of human PMI, primary screen, biochemical, fluorescence intensity, near-Km mannose 6-phosphate; purified human PMI, coupled resazurin fluorescence, 20 min; stronger effect = higher value; 1 = vehicle control, 0 substrate-free wells; activation factor at 20 µM; 190,000 compounds, 0.005% hits;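 active means activation factor of 2 or more at 20 µM, relative to plate controls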
Target sequence (P34949 whole entry, looked up): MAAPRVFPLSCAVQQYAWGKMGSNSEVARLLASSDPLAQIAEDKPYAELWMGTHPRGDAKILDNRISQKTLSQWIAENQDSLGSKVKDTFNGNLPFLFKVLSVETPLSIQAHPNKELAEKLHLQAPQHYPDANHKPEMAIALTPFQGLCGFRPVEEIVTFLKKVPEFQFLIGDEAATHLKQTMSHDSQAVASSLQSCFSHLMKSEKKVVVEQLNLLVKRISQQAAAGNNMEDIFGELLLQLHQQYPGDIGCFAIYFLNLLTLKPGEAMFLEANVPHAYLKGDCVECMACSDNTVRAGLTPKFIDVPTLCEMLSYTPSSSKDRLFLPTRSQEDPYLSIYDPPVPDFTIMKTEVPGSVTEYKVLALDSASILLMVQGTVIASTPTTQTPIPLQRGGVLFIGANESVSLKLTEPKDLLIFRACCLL
PMI act satM6P: human PMI activators, high substrate, primary screen, biochemical, fluorescence intensity, near-saturating mannose 6-phosphate. 190,000 compounds, 0.34% hits. activation factor at 20 µM. coupled PMI enzyme assay, resazurin fluorescence, 20 min; stronger effect = higher value; 1 = untreated enzyme, 0 = substrate-free blank. Mannose-6-phosphate isomerase (Homo sapiens), P34949;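 active means activation factor of 2 or more at 20 µM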
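assay system = human phosphomannose isomerase with PGI, G6PDH, diaphorase coupling enzymes | quantity = 15 ng/mL PMI | incubation = enzyme reaction with compound 20 min at room temperature | medium = HEPES pH 7.4 buffer with MgCl2 and Tween-20 | compound dosing = one concentration, 20 µM, in 1% DMSO | measured by = Diaphorase-driven resazurin-to-resorufin fluorescence, excitation 544, emission 590 nm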
bCat KO growth: primary screen for growth suppressors in beta-catenin knockout HCT116 cells (colon tumor, human) | AID 818, 2007 | HCT116 beta-catenin knockout viability, CellTiter-Glo, 60 h; stronger effect = lower value | viability, % at 10 µM | 140,000 compounds, 1.5% hits;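 active means viability at or under a set limit, the compound median less 4 SD, cut at about 6% in these data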
PTEN del growth: growth suppression of PTEN-null HCT116, primary screen, cell-based, CellTiter-Glo | HCT116 PTEN-null viability, 60 h; stronger effect = lower value | viability, % at 10 µM | 140,000 compounds, 1.2% hits | AID 827, 2007;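 active means viability at or below a set limit, 4 SD under the median of all tested compounds, cut at about 3.7% in these data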;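 further: PTEN knockout HCT116 line with beta catenin targeted HCT116 as companion control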
Large screens that a line does not name were inactive.

CC(c1ccco1)N(C(=O)c1ccccc1NS(=O)(=O)c1cc([N+](=O)[O-])ccc1Cl)c1ccccn1 (stereo unspecified)	Lmaj promast 51
O=C1c2ccccc2C(=O)N1CC(O)CNc1ccc(Br)cc1 (stereo unspecified)	none
Cc1ccc(CNCC(=O)Nc2cccc(S(=O)(=O)NC3=NCCCCC3)c2)cc1	none (no result: bCat KO growth, PTEN del growth)
COc1ccc(C(CNc2ccc(S(=O)(=O)N3CCCC3)cc2[N+](=O)[O-])N2CCCC2)cc1 (stereo unspecified)	none
O=C1C(Nc2ccccc2)=C(NS(=O)(=O)c2ccccc2)C(=O)c2ccccc21	none
CCN(CC)c1ccc2c(Cl)c(Br)c(=O)oc2c1	Lmaj promast 69.0
C=CCNCCOCCSc1ccc(Cl)cc1	Lmaj promast 98.9
Nc1cc[n+](CC(=O)c2ccc3c(c2)OCCO3)cc1	Lmaj promast 78
Oc1ccc(N2CCN(C(c3ccncc3)c3nnnn3C3CCCC3)CC2)cc1 (stereo unspecified)	none
Cc1ccc(C)c(N2CCN(C(=O)c3ccc(NS(=O)(=O)c4c(C)noc4C)cc3)CC2)c1	Lmaj promast 93
CN(C)S(=O)(=O)c1cccc(NC(=O)c2cncc(Br)c2)c1	Lmaj promast 88
O=C(N/N=C/C1CC2CCC1C2)c1ccc2c(c1)OCO2 (stereo unspecified)	none
CCc1cccc2c(C(=O)COC(=O)c3ccc([N+](=O)[O-])s3)c[nH]c12	Lmaj promast 100.4
CCOC(=O)c1c(CN2CCN(Cc3ccccc3)CC2)n(C)c2cc(Br)c(OC)cc12	none
O=C(COC(=O)/C=C/c1ccccc1Cl)NCCc1ccc(Cl)cc1Cl	none
O=C(Nc1nc2ccccc2[nH]1)c1ccccc1[N+](=O)[O-]	none (no result: bCat KO growth, PTEN del growth)
CCN(CC)CCOc1c(Br)ccc2c1sc1nc3n(c(=O)c12)CCC3	Lmaj promast 80
CC(C)(C)n1nnnc1C(c1cccs1)N1CCN(c2ccccc2)CC1 (stereo unspecified)	none
O=C(N/N=C/c1cn(-c2ccccc2)nc1-c1cc2ccccc2o1)c1ccncc1	none
COc1ccc(-c2oc3ncn(CCN4CCOCC4)c(=N)c3c2-c2ccc(OC)cc2)cc1	Lmaj promast 55
N=C1/C(=C/c2cccn2CCOc2ccccc2)C(=O)N=C2SC=C(c3ccccc3)N12	Lmaj promast 59
COc1ccccc1N1CCN(C(=O)CCc2c[nH]c3ccccc23)CC1	none (no result: bCat KO growth, PTEN del growth)
OC(CNCc1ccccc1)COCc1ccc(Cl)cc1 (stereo unspecified)	Lmaj promast 84 (no result: bCat KO growth, PTEN del growth)
O=C(NCCSCc1ccc(Cl)cc1Cl)c1ccc(CN2CCOCC2)cc1	Lmaj promast 89
O=C(Nc1cccc(C(F)(F)F)c1)C12CC3CC(CC(C3)C1)C2	bCat KO growth 0.9, PTEN del growth 1.0
CC1CCCCC1NC(=O)COC(=O)COc1ccc(Cl)cc1 (stereo unspecified)	none
O=C(N/N=C/c1cccc(O)c1)c1ccc(COc2ccccc2Br)cc1	none
O=C(CCCn1c(=S)[nH]c2ccsc2c1=O)Nc1ccc2c(c1)OCCO2	none (no result: bCat KO growth, PTEN del growth)
O=C(CN1CCN(c2cccc(C(F)(F)F)c2)CC1)Nc1cccc(C(F)(F)F)c1	none
CC(C)C(=O)N1CCN(c2ccccc2NC(=O)c2cc([N+](=O)[O-])ccc2N2CCOCC2)CC1	none (no result: bCat KO growth, PTEN del growth)
COc1ccc(-n2c(SCC(=O)NCC3CCCO3)nc3n[nH]c(C)c3c2=N)cc1 (stereo unspecified)	none
COCCN=C1Sc2nc3cc4c(cc3cc2CN1CC1CCCO1)OCO4 (stereo unspecified)	none (no result: bCat KO growth, PTEN del growth)
O=S(=O)(c1ccccc1)N1CCN=C1SCc1ccccc1	none (no result: bCat KO growth, PTEN del growth)
Cc1sc2ncnc(Sc3nnnn3-c3ccc(Cl)cc3)c2c1C	bCat KO growth 4.9
O=S(=O)(Nc1cccc(-c2cn3cccnc3n2)c1)c1ccc(F)cc1	Lmaj promast 71
O=C(COc1ccc2c(c1)CCC2)N1CCc2ccccc21	Lmaj promast 52
